From ChEMBL document CHEMBL1275546, “Use of gyrase resistance mutants to guide selection of 8-methoxy-quinazoline-2,4-diones” (2008) come the findings set out here.

In brackets after ≈: the same amount, converted by molar mass. Activity calls are given as the source filed them. The rule behind the calls is not given here.

By MIC is commonly meant the least concentration at which growth counts as inhibited.

In assay [1] the test system is Escherichia coli. As to the kind of experiment: Ratio of MIC for Escherichia coli K-12 KD2932 harboring gyrB D426N mutant gene to MIC for Escherichia coli K-12 KD1397 harboring wild type gyrB gene. Type of assay: functional. In a few lines: (§1)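 Isogenic E. coli K-12 tolC::Tn10 strains made by P1 transduction. Each grown in LB to mid-exponential phase, diluted to 10^{4-5} CFU/ml in LB tubes with drug, incubated overnight at 37°C. MIC = lowest concentration blocking visible growth. Ratio = mutant MIC divided by KD1397 (gyr+) MIC.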

The test system of assay [2] is Escherichia coli. As to the kind of experiment: Antibacterial activity against wild type Escherichia coli K-12 KD1397 harboring gyr gene. Type of assay: functional. In a few lines: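 Broth MIC: E. coli K-12 tolC::Tn10 strain grown in LB to mid-exponential phase, diluted to 10^4-5 CFU/ml in tubes of LB containing drug, incubated overnight at 37°C; MIC = lowest concentration blocking visible growth.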

For assay [3], the system named is Escherichia coli. Kind of assay: Ratio of MIC for Escherichia coli K-12 KD2934 harboring gyrB K447E mutant gene to MIC for Escherichia coli K-12 KD1397 harboring wild type gyrB gene. Format: functional. In a few lines:
as §1

For assay [4], the system named is Escherichia coli. As to the kind of experiment: Ratio of MIC for Escherichia coli K-12 KD2955 harboring gyrA D82A mutant gene to MIC for Escherichia coli K-12 KD1397 harboring wild type gyrA gene. Format: functional. In a few lines:
as §1

The test system of assay [5] is Escherichia coli. Kind of assay: Ratio of MIC for Escherichia coli K-12 KD2882 harboring gyrA G81C mutant gene to MIC for Escherichia coli K-12 KD1397 harboring wild type gyrA gene. Type of assay: functional. The method in brief: as §1
For assay [6], the system named is Escherichia coli. As to the kind of experiment: Ratio of MIC for Escherichia coli K-12 KD2886 harboring gyrA A51V mutant gene to MIC for Escherichia coli K-12 KD1397 harboring wild type gyrA gene. Type of assay: functional. The method in brief:
as §1

Assay [7] has as its system Escherichia coli. As to the kind of experiment: Ratio of MIC for Escherichia coli K-12 KD2864 harboring gyrA A84P mutant gene to MIC for Escherichia coli K-12 KD1397 harboring wild type gyrA gene. Type of assay: functional. In a few lines:
as §1

The test system of assay [8] is Escherichia coli. Kind of assay: Ratio of MIC for Escherichia coli K-12 KD2866 harboring gyrA D87Y mutant gene to MIC for Escherichia coli K-12 KD1397 harboring wild type gyrA gene.
Assay [9] relates to Escherichia coli. Kind of assay: Ratio of MIC for Escherichia coli K-12 KD2862 harboring gyrA S83L mutant gene to MIC for Escherichia coli K-12 KD1397 harboring wild type gyrA gene. Format: functional. The method in brief:
as §1

Assay [10] deals with Escherichia coli. Kind of assay: Ratio of MIC for Escherichia coli K-12 KD2880 harboring gyrA D87Y mutant gene to MIC for Escherichia coli K-12 KD1397 harboring wild type gyrA gene. Format: functional. The method in brief: as §1
For assay [11], the system named is Escherichia coli. As to the kind of experiment: Ratio of MIC for Escherichia coli K-12 KD2876 harboring gyrA S83W mutant gene to MIC for Escherichia coli K-12 KD1397 harboring wild type gyrA gene. Format: functional. In a few lines:
as §1

Assay [12] concerns Escherichia coli. Kind of assay: Ratio of MIC for Escherichia coli K-12 KD2878 harboring gyrA A67S mutant gene to MIC for Escherichia coli K-12 KD1397 harboring wild type gyrA gene. Type of assay: functional. In a few lines: as §1
For assay [13], the system named is Escherichia coli. As to the kind of experiment: Ratio of MIC for Escherichia coli K-12 KD2884 harboring gyrA A106H mutant gene to MIC for Escherichia coli K-12 KD1397 harboring wild type gyrA gene. Format: functional. The method in brief: as §1
The test system of assay [14] is Escherichia coli. As to the kind of experiment: Bactericidal activity against wild type Escherichia coli K-12 KD1397 at 10 times MIC. Format: functional. In a few lines:
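Exponentially growing E. coli K-12 (tolC-deficient via Tn10, gyr+) in LB at 37°C was exposed to drug at 10× the MIC for the indicated times. Aliquots were diluted and plated on drug-free agar to count CFU. Survival is expressed as the fraction of CFU present when drug was added. MIC came from overnight broth tubes inoculated at 10^4-5 CFU/ml and read by eye.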

The subject of assay [15] is Escherichia coli. As to the kind of experiment: Bactericidal activity against Escherichia coli K-12 […] harboring gyrA D87Y mutant gene assessed as bacterial count at 10 times MIC after 2 hrs. Type of assay: functional, organism-based.
For assay [16], the system named is Escherichia coli. Kind of assay: Bactericidal activity against Escherichia coli K-12 KD2866 harboring gyrA D87Y mutant gene assessed as bacterial count at 10 times MIC. Format: functional, organism-based.
In assay [17] the test system is Escherichia coli. Kind of assay: Bactericidal activity against wild type Escherichia coli K-12 KD1397 at 10 times MIC after 2 hrs. Type of assay: functional, organism-based. The method in brief:
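Wild-type KD1397 (tolC-deficient), exponential-phase LB culture, exposed to drug at 10× MIC for timed intervals or for 2 h. Samples diluted and plated on drug-free agar for CFU counts. Survival given as fraction of CFU at drug addition.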

Consider `COc1c(N2CC[C@@H](CN)C2)c(F)cc2c(=O)c(C(=O)O)cn(C3CC3)c12`, for which the figures for the Ratio with Escherichia coli [1] and in the assay with Escherichia coli [3] were 2 and >1, respectively. Besides, in the assay on Escherichia coli [2], 0.004 µg/mL (≈ 0.0107 µM) was the least that counted as inhibitory (MIC).
In the case of `COc1c(N2C[C@@H]3CCCN[C@@H]3C2)c(F)cc2c(=O)[nH]c(=O)n(C3CC3)c12`, the results for the Ratio with Escherichia coli [1] and with Escherichia coli [3] were 1 and <1, respectively.
As to `COc1c(N2CC[C@H](N)C2)c(F)cc2c(=O)n(N)c(=O)n(C3CC3)c12`, the Ratio in the assay with Escherichia coli [1], in the assay on Escherichia coli [4], in the assay on Escherichia coli [5], with Escherichia coli [6], with Escherichia coli [7] and in the assay with Escherichia coli [8] was 1 each time. In addition, the Ratio is recorded as <1 in the assay with Escherichia coli [3]; 1 in the assay on Escherichia coli [9]; 1 with Escherichia coli [10]; 1 in the assay on Escherichia coli [11]; 1 in the assay with Escherichia coli [12]; 1 with Escherichia coli [13].
Consider `COc1c(N2CC[C@@H](CN)C2)c(F)cc2c(=O)[nH]c(=O)n(C3CC3)c12`, for which the Ratio with Escherichia coli [1] and with Escherichia coli [3] was <1 in each case.
Regarding `COc1c(N2CC[C@@H](CN)C2)c(F)cc2c(=O)n(N)c(=O)n(C3CC3)c12`, the Ratio with Escherichia coli [1] is reported as <1; with Escherichia coli [4] it was 1; in the assay with Escherichia coli [5], 1; in the assay on Escherichia coli [6] it was 1; in the assay with Escherichia coli [7], 1; with Escherichia coli [8], 1. Also, the Ratio with Escherichia coli [3] is <1; with Escherichia coli [9], 1; in the assay on Escherichia coli [10], 1; with Escherichia coli [11], 1; in the assay on Escherichia coli [12] it was 1; in the assay on Escherichia coli [13] it was 1. In addition, the outcome in the assay on Escherichia coli [14], in the assay on Escherichia coli [15] and with Escherichia coli [16] was Active. Further, in the assay with Escherichia coli [2], the MIC came out at 0.7 µg/mL (≈ 1.93 µM).
As to `CCC1CN(c2c(F)cc3c(=O)n(N)c(=O)n(C4CC4)c3c2OC)CCN1` (stereo not drawn), the Ratio in the assay with Escherichia coli [1] is 1; in the assay with Escherichia coli [3], <1.
As to `COc1c(N2CC[C@H](N)C2)c(F)cc2c(=O)[nH]c(=O)n(C3CC3)c12`, the figures for the Ratio with Escherichia coli [1] and with Escherichia coli [3] were 1 and <1, respectively.
On to `COc1c(N2C[C@@H]3CCCN[C@@H]3C2)c(F)cc2c(=O)n(N)c(=O)n(C3CC3)c12`, for which the Ratio in the assay with Escherichia coli [1], in the assay on Escherichia coli [4], in the assay on Escherichia coli [5], in the assay with Escherichia coli [6], in the assay on Escherichia coli [7] and in the assay on Escherichia coli [8] was 1 throughout. The Ratio with Escherichia coli [3] is listed as <1; with Escherichia coli [9], 1; with Escherichia coli [10], 1; in the assay on Escherichia coli [11], 1; in the assay with Escherichia coli [12], 1; with Escherichia coli [13], 1. For the same molecule, the result in the assay on Escherichia coli [17] was inactive.
Regarding `COc1c(N2C[C@@H]3CCCN[C@@H]3C2)c(F)cc2c(=O)c(C(=O)O)cn(C3CC3)c12` [MOXIFLOXACIN], the Ratio in the assay on Escherichia coli [1] is 2; in the assay on Escherichia coli [3], <1.
With `COc1c(N2CC[C@H](N)C2)c(F)cc2c(=O)c(C(=O)O)cn(C3CC3)c12`, the Ratio in the assay with Escherichia coli [1] is on record as 2; with Escherichia coli [3], >1. This molecule also registered an MIC in the assay with Escherichia coli [2] of 0.016 µg/mL (≈ 0.0443 µM).
As to `CCC1CN(c2c(F)cc3c(=O)[nH]c(=O)n(C4CC4)c3c2OC)CCN1` (stereo not drawn), the Ratio is 1 in the assay with Escherichia coli [1] and <1 in the assay on Escherichia coli [3].
As to `CCC1CN(c2c(F)cc3c(=O)c(C(=O)O)cn(C4CC4)c3c2OC)CCN1` (stereo not drawn), in the assay on Escherichia coli [1], the Ratio turned out to be 2. Further, in the assay with Escherichia coli [14], the result was Active and the “fold change (FC)” value stood at 2. The Ratio in the assay on Escherichia coli [3] was <1.
